# Tested on: U2OS
# Test: Multiplex assay against U2OS
# Format: toxicity, cell-based
# Settings: human
# Method in brief: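 Live cells carried four stains from seeding: Hoechst33342, BioTracker Green Microtubule Cytoskeleton Dye, MitoTracker Red and Annexin V Alexa Fluor 680. They were imaged on a CQ1 microscope at 37°C and 5% CO2 after compound addition. Using CellPathfinder machine-learning gating, cells were split into Hoechst high-intensity objects or normal cells, normal cells into healthy, pyknosed or fragmented nuclei, and pyknosed cells into mitotic or apoptotic; tubulin, mitochondrial-mass and membrane-permeability phenotypes are per cents of healthy-nucleus cells.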
# [1] = 12 h, 1 µM, compound concentration 1 uM, replicate 1
# [2] = 12 h, 1 µM, compound concentration 1 uM, replicate 2
# [3] = 12 h, 10 µM, compound concentration 10 uM, replicate 1
# [4] = 12 h, 10 µM, compound concentration 10 uM, replicate 2
# [5] = 24 h, 1 µM, compound concentration 1 uM, replicate 1
# [6] = 24 h, 1 µM, compound concentration 1 uM, replicate 2
# [7] = 24 h, 10 µM, compound concentration 10 uM, replicate 1
# [8] = 24 h, 10 µM, compound concentration 10 uM, replicate 2
# [9] = 48 h, 1 µM, compound concentration 1 uM, replicate 1
# [10] = 48 h, 1 µM, compound concentration 1 uM, replicate 2
# [11] = 48 h, 10 µM, compound concentration 10 uM, replicate 1
# [12] = 48 h, 10 µM, compound concentration 10 uM, replicate 2
structure (smiles),measurement,setting,value
CN(C)C(=O)Cn1cc(-c2ccc(-c3nnc4ccccn34)cc2)cn1,Population Apoptotic (%),[1],90%
same,Population Fragmented Nuclei (%),[1],25%
same,Population Healthy Nuclei (%),[1],66%
same,Population Hoechst High Intensity Objects (%),[1],1%
same,Population Membrane Permeable-Phenotype (%),[1],6%
same,Population Mitochondria Different-Phenotype (%),[1],1%
same,Population Mitotic Cells (%),[1],9%
same,Population Normal (%),[1],98%
same,Population Pyknosed Nuclei (%),[1],8%
same,Population Tubulin-Different-Phenotype (%),[1],3%
same,Total Cell Count,[1],251
same,Population Fragmented Nuclei (%),[2],22%
same,Population Healthy Nuclei (%),[2],68%
same,Population Hoechst High Intensity Objects (%),[2],0%
same,Population Membrane Permeable-Phenotype (%),[2],3%
same,Population Mitochondria Different-Phenotype (%),[2],6%
same,Population Normal (%),[2],99%
same,Population Pyknosed Nuclei (%),[2],9%
same,Population Tubulin-Different-Phenotype (%),[2],4%
same,Total Cell Count,[2],123
same,Population Apoptotic (%),[3],95%
same,Population Fragmented Nuclei (%),[3],26%
same,Population Healthy Nuclei (%),[3],65%
same,Population Hoechst High Intensity Objects (%),[3],1%
same,Population Membrane Permeable-Phenotype (%),[3],4%
same,Population Mitochondria Different-Phenotype (%),[3],1%
same,Population Mitotic Cells (%),[3],4%
same,Population Normal (%),[3],98%
same,Population Pyknosed Nuclei (%),[3],7%
same,Population Tubulin-Different-Phenotype (%),[3],3%
same,Total Cell Count,[3],298
same,Population Apoptotic (%),[4],90%
same,Population Fragmented Nuclei (%),[4],11%
same,Population Healthy Nuclei (%),[4],81%
same,Population Mitochondria Different-Phenotype (%),[4],0%
same,Population Mitotic Cells (%),[4],10%
same,Total Cell Count,[4],140
same,Population Apoptotic (%),[5],94%
same,Population Fragmented Nuclei (%),[5],22%
same,Population Healthy Nuclei (%),[5],71%
same,Population Hoechst High Intensity Objects (%),[5],0%
same,Population Membrane Permeable-Phenotype (%),[5],4%
same,Population Mitochondria Different-Phenotype (%),[5],2%
same,Population Mitotic Cells (%),[5],5%
same,Population Normal (%),[5],99%
same,Population Pyknosed Nuclei (%),[5],5%
same,Population Tubulin-Different-Phenotype (%),[5],1%
same,Total Cell Count,[5],315
same,Population Apoptotic (%),[6],100%
same,Population Fragmented Nuclei (%),[6],17%
same,Population Healthy Nuclei (%),[6],74%
same,Population Membrane Permeable-Phenotype (%),[6],7%
same,Population Mitochondria Different-Phenotype (%),[6],7%
same,Population Mitotic Cells (%),[6],0%
same,Population Normal (%),[6],100%
same,Population Pyknosed Nuclei (%),[6],8%
same,Population Tubulin-Different-Phenotype (%),[6],4%
same,Total Cell Count,[6],131
same,Population Apoptotic (%),[7],86%
same,Population Fragmented Nuclei (%),[7],22%
same,Population Healthy Nuclei (%),[7],66%
same,Population Hoechst High Intensity Objects (%),[7],2%
same,Population Membrane Permeable-Phenotype (%),[7],4%
same,Population Mitochondria Different-Phenotype (%),[7],1%
same,Population Mitotic Cells (%),[7],13%
same,Population Normal (%),[7],97%
same,Population Pyknosed Nuclei (%),[7],11%
same,Population Tubulin-Different-Phenotype (%),[7],2%
same,Total Cell Count,[7],333
same,Population Apoptotic (%),[8],87%
same,Population Fragmented Nuclei (%),[8],10%
same,Population Healthy Nuclei (%),[8],85%
same,Population Hoechst High Intensity Objects (%),[8],1%
same,Population Membrane Permeable-Phenotype (%),[8],7%
same,Population Mitotic Cells (%),[8],12%
same,Population Normal (%),[8],98%
same,Population Pyknosed Nuclei (%),[8],4%
same,Population Tubulin-Different-Phenotype (%),[8],3%
same,Total Cell Count,[8],180
same,Population Apoptotic (%),[9],87%
same,Population Fragmented Nuclei (%),[9],16%
same,Population Healthy Nuclei (%),[9],75%
same,Population Hoechst High Intensity Objects (%),[9],2%
same,Population Membrane Permeable-Phenotype (%),[9],4%
same,Population Mitochondria Different-Phenotype (%),[9],2%
same,Population Mitotic Cells (%),[9],12%
same,Population Normal (%),[9],97%
same,Population Pyknosed Nuclei (%),[9],7%
same,Population Tubulin-Different-Phenotype (%),[9],1%
same,Total Cell Count,[9],426
same,Population Apoptotic (%),[10],93%
same,Population Fragmented Nuclei (%),[10],11%
same,Population Healthy Nuclei (%),[10],67%
same,Population Membrane Permeable-Phenotype (%),[10],7%
same,Population Mitochondria Different-Phenotype (%),[10],3%
same,Population Mitotic Cells (%),[10],6%
same,Population Pyknosed Nuclei (%),[10],20%
same,Population Tubulin-Different-Phenotype (%),[10],3%
same,Total Cell Count,[10],158
same,Population Apoptotic (%),[11],95%
same,Population Fragmented Nuclei (%),[11],21%
same,Population Healthy Nuclei (%),[11],67%
same,Population Hoechst High Intensity Objects (%),[11],3%
same,Population Membrane Permeable-Phenotype (%),[11],8%
same,Population Mitochondria Different-Phenotype (%),[11],4%
same,Population Mitotic Cells (%),[11],4%
same,Population Normal (%),[11],96%
same,Population Pyknosed Nuclei (%),[11],11%
same,Population Tubulin-Different-Phenotype (%),[11],4%
same,Total Cell Count,[11],418
same,Population Apoptotic (%),[12],85%
same,Population Fragmented Nuclei (%),[12],8%
same,Population Healthy Nuclei (%),[12],81%
same,Population Hoechst High Intensity Objects (%),[12],2%
same,Population Membrane Permeable-Phenotype (%),[12],6%
same,Population Mitochondria Different-Phenotype (%),[12],2%
same,Population Mitotic Cells (%),[12],14%
same,Population Normal (%),[12],97%
same,Population Pyknosed Nuclei (%),[12],9%
same,Population Tubulin-Different-Phenotype (%),[12],2%
same,Total Cell Count,[12],284

# — ChEMBL document CHEMBL5058577, “EUbOPEN Chemogenomics Library 2 (Multiplex)” (2022)
